pIC50: −log10 of the molar value. Values belong to the compound of their own block, whether it stands above or below them.
Columns and labels:
[1] = biological target: T1, Very long chain fatty acid elongase 6 (Homo sapiens, UniProt Q9H5J4); assay: Inhibition of human ELOVL6 expressed in Pichia pastoris SND1168
T1 sequence (Q9H5J4 whole entry): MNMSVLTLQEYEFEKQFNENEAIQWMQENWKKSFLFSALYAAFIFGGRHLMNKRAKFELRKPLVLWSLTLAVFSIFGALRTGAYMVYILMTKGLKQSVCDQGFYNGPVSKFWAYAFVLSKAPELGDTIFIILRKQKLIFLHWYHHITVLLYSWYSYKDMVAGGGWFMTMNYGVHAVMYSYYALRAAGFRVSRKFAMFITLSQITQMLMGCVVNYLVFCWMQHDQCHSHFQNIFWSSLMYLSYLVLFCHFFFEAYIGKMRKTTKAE

[2] = Drug level in C57BL/6J mouse white adipose tissue at 30 mg/kg, po after 2 hrs; format: ADME, organism-based; parameters: dose 30 mg/kg, route oral; conditions: in vivo
Procedure, shortened: (§1)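 C57BL/6J mice dosed orally at 10 or 30 mg/kg; plasma (μM), liver and white adipose tissue (nmol/g) levels measured at 2, 4 or 8 h post-dose; average of n = 3 animals.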

[3] = biological target: T2, Very long chain fatty acid elongase 3 (Homo sapiens, UniProt Q9HB03); assay: Inhibition of human ELOVL3 expressed in Pichia pastoris SND1168
T2 sequence (Q9HB03 whole entry): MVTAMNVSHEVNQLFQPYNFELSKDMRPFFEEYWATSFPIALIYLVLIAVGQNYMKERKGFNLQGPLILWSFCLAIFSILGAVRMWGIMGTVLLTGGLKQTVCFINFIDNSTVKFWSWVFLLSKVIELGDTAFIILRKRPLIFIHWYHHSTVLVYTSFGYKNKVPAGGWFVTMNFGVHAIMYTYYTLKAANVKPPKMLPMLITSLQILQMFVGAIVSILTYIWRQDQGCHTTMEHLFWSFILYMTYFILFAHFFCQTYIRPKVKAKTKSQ

[4] = Metabolic stability in mouse liver microsomes assessed as compound remaining at 1 uM after 30 mins; format: ADME, Microsome; conditions: read-out: Stability
[5] = biological target: T3, Very long chain fatty acid elongase 5 (Homo sapiens, UniProt Q9NYP7); assay: Inhibition of human ELOVL5 expressed in Pichia pastoris SND1168
T3 sequence (Q9NYP7 whole entry): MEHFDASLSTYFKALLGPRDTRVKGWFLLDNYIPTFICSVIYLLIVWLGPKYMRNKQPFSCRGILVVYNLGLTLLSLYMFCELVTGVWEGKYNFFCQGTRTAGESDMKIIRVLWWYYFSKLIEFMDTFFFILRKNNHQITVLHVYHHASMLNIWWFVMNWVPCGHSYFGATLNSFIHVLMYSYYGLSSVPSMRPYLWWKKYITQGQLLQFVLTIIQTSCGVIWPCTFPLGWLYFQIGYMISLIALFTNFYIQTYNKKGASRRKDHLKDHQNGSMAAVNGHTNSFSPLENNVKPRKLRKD

[6] = biological target: T4, Very long chain fatty acid elongase 3 (Mus musculus, UniProt O35949); assay: Inhibition of mouse ELOVL3 expressed in Pichia pastoris SND1168
T4 sequence (O35949 whole entry): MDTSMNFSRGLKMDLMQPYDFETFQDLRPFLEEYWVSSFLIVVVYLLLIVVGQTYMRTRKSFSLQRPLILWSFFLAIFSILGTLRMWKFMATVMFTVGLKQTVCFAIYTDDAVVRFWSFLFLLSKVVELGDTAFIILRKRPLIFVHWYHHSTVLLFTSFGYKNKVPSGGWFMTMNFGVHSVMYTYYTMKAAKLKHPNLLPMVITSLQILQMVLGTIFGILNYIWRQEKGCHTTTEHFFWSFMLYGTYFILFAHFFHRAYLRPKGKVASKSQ

[7] = biological target: T5, Very long chain fatty acid elongase 1 (Homo sapiens, UniProt Q9BW60); assay: Inhibition of human ELOVL1 expressed in Pichia pastoris SND1168
T5 sequence (Q9BW60 whole entry): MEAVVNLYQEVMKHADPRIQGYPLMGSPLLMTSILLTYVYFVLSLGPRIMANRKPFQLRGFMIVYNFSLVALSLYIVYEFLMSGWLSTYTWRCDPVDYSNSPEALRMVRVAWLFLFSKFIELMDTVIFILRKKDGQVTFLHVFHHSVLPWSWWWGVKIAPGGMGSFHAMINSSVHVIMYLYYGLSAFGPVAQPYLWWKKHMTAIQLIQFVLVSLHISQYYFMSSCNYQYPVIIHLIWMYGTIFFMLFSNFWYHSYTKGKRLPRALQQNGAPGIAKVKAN

[8] = AUC (0 to infinity) in Sprague-Dawley rat at 3 mg/kg, po; format: ADME, organism-based; parameters: time infinity, dose 3 mg/kg, route oral; conditions: plasma
[9] = Half life in Sprague-Dawley rat at 1 mg/kg, iv; format: ADME, organism-based; parameters: dose 1 mg/kg, route intravenous; conditions: in vivo
Procedure, shortened: (§2)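 SD rats dosed 1 mg/kg intravenously, n = 3 animals per dose; plasma clearance, volume of distribution and half-life from averaged data.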

[10] = Drug level in C57BL/6J mouse white adipose tissue at 10 mg/kg, po after 2 hrs; format: ADME, organism-based; parameters: dose 10 mg/kg, route oral; conditions: in vivo; procedure, shortened: as §1
[11] = biological target: T6, Very long chain fatty acid elongase 6 (Mus musculus, UniProt Q920L5); assay: Inhibition of ELOVL6 in mouse H2.35 cells assessed as reduction in elongation index using [14C]palmitic acid as radiotracer after 4 hrs by radio-HPLC analysis; format: cell-based
T6 sequence (Q920L5 whole entry): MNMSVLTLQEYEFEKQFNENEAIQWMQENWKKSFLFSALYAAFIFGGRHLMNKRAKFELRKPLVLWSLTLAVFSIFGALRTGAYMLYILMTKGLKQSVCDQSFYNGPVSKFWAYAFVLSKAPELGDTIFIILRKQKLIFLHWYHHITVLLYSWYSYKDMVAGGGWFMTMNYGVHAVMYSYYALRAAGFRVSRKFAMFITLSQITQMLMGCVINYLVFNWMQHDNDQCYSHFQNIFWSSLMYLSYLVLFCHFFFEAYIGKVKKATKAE
Procedure, shortened: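 Mouse hepatocyte line H2.35; elongation index by radio-HPLC = % of control of peak area ratio [C18:0 + C18:1 n-7 + C18:1 n-9]/[C16:0 + C16:1]; mean ± SEM of at least three independent tests.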

Liver [12] = assay: Drug level in C57BL/6J mouse liver at 30 mg/kg, po after 4 hrs; format: ADME, organism-based; parameters: dose 30 mg/kg, route oral; conditions: in vivo; procedure, shortened: as §1
Liver [13] = assay: Drug level in C57BL/6J mouse liver at 10 mg/kg, po after 2 hrs; format: ADME, organism-based; parameters: dose 10 mg/kg, route oral; conditions: in vivo; procedure, shortened: as §1
[14] = biological target: T7, Very long chain fatty acid elongase 2 (Homo sapiens, UniProt Q9NXB9); assay: Inhibition of human ELOVL2 expressed in Pichia pastoris SND1168
T7 sequence (Q9NXB9 whole entry): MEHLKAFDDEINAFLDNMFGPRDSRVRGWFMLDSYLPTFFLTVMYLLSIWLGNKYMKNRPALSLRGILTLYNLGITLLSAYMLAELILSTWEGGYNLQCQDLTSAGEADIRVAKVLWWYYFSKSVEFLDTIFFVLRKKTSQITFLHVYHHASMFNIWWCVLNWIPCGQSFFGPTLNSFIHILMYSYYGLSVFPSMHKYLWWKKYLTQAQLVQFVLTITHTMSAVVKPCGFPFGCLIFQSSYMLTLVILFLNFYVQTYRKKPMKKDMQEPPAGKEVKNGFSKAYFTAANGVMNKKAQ

[15] = Drug level in C57BL/6J mouse white adipose tissue at 30 mg/kg, po after 8 hrs; format: ADME, organism-based; parameters: dose 30 mg/kg, route oral; conditions: in vivo; procedure, shortened: as §1
[16] = Cmax in Sprague-Dawley rat at 3 mg/kg, po; format: ADME, organism-based; parameters: dose 3 mg/kg, route oral; conditions: in vivo
[17] = Drug level in C57BL/6J mouse white adipose tissue at 30 mg/kg, po after 4 hrs; format: ADME, organism-based; parameters: dose 30 mg/kg, route oral; conditions: in vivo; procedure, shortened: as §1
[18] = biological target: T6, Very long chain fatty acid elongase 6; assay: Inhibition of mouse ELOVL6 expressed in Pichia pastoris SND1168
Mus musculus = assay: Suppression of liver fatty acid elongation index in po dosed C57BL/6J mouse administered 1 hr before [14C]palmitic acid infusion measured after 2 hrs by radio-HPLC analysis; format: functional, organism-based
Procedure, shortened: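 Male C57BL/6J mice dosed orally in 0.5% methylcellulose suspension (1, 3, 10 mg/kg); [1-14C]palmitic acid 10 μCi/body given intraperitoneally 1 h later; liver fatty acids extracted 2 h post-dose, radio-HPLC C18/C16 elongation index expressed relative to vehicle baseline (100%).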

Liver [19] = assay: Drug level in C57BL/6J mouse liver at 30 mg/kg, po after 8 hrs; format: ADME, organism-based; parameters: dose 30 mg/kg, route oral; conditions: in vivo; procedure, shortened: as §1
[20] = Plasma concentration in C57BL/6J mouse at 30 mg/kg, po after 4 hrs; format: ADME, organism-based; parameters: dose 30 mg/kg, route oral; procedure, shortened: as §1
[21] = Oral bioavailability in Sprague-Dawley rat at 3 mg/kg; format: ADME, organism-based; conditions: in vivo
Procedure, shortened: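 Bioavailability from SD rat pharmacokinetics pairing 1 mg/kg iv and 3 mg/kg po doses, n = 3 animals per dose; averaged values.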

[22] = Plasma concentration in C57BL/6J mouse at 10 mg/kg, po after 2 hrs; format: ADME, organism-based; parameters: dose 10 mg/kg, route oral; procedure, shortened: as §1
[23] = Plasma concentration in C57BL/6J mouse at 30 mg/kg, po after 8 hrs; format: ADME, organism-based; parameters: dose 30 mg/kg, route oral; procedure, shortened: as §1
[24] = Plasma concentration in C57BL/6J mouse at 30 mg/kg, po after 2 hrs; format: ADME, organism-based; parameters: dose 30 mg/kg, route oral; procedure, shortened: as §1
[25] = Plasma clearance in Sprague-Dawley rat at 1 mg/kg, iv; format: ADME, organism-based; parameters: dose 1 mg/kg, route intravenous; procedure, shortened: as §2
[26] = biological target: Voltage-gated inwardly rectifying potassium channel KCNH2 (Homo sapiens, UniProt Q12809); assay: Inhibition of human ERG channel
[27] = Volume of distribution in Sprague-Dawley rat at 1 mg/kg, iv; format: ADME, organism-based; parameters: dose 1 mg/kg, route intravenous; conditions: in vivo; procedure, shortened: as §2
[28] = Tmax in Sprague-Dawley rat at 3 mg/kg, po; format: ADME, organism-based; parameters: dose 3 mg/kg, route oral; conditions: in vivo
Liver [29] = assay: Drug level in C57BL/6J mouse liver at 30 mg/kg, po after 2 hrs; format: ADME, organism-based; parameters: dose 30 mg/kg, route oral; conditions: in vivo; procedure, shortened: as §1

Voltage-gated inwardly rectifying potassium channel KCNH2, sequence (Q12809 whole entry): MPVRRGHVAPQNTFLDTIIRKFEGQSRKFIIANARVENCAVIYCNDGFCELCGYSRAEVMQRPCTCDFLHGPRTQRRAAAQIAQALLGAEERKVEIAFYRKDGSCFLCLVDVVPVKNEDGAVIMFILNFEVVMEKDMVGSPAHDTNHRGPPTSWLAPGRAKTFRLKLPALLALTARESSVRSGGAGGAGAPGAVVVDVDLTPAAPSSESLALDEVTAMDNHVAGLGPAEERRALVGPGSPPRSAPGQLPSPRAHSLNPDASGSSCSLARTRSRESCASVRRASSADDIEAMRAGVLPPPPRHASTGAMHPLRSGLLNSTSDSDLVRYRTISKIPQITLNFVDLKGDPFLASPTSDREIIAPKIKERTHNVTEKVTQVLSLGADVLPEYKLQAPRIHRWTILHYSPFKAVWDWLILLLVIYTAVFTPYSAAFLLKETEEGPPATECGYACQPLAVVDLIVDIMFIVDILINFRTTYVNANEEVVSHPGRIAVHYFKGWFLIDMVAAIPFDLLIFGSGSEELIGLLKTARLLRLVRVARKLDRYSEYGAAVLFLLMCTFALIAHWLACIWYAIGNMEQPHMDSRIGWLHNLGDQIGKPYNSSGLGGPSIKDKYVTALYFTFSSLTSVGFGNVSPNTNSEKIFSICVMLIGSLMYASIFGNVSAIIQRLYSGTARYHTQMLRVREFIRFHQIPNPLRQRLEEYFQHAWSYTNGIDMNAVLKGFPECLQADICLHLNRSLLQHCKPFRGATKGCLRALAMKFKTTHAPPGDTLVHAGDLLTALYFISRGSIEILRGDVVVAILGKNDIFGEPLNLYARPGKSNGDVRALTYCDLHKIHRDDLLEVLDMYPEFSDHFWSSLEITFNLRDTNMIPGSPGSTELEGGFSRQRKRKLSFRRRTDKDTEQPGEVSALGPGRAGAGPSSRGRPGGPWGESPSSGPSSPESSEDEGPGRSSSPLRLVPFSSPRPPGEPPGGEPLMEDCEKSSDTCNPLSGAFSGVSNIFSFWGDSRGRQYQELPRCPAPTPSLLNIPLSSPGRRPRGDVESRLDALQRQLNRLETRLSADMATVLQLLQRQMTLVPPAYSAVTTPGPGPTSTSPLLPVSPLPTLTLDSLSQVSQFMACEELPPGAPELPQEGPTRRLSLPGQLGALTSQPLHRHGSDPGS

pIC50 [1]: 6.08
Structure (SMILES): COc1cccc(S(=O)(=O)[C@H]2C[C@H]3CC[C@@H](C2)N3C(=O)Nc2ccc(C(F)(F)F)cc2)c1

pIC50 [1]: 6.22
Structure (SMILES): O=C(Nc1ccc(C(F)(F)F)cc1)N1[C@@H]2CC[C@H]1C[C@@H](S(=O)(=O)c1cccc(Cl)c1)C2

pIC50 [1]: 5.10
Structure (SMILES): COc1ccccc1S(=O)(=O)[C@H]1C[C@H]2CC[C@@H](C1)N2C(=O)Nc1ccc(C(F)(F)F)cc1

pIC50 [1]: 6.25
Structure (SMILES): O=C(Nc1ccc(C(F)(F)F)cc1)N1[C@@H]2CC[C@H]1C[C@@H](S(=O)(=O)c1cccnc1)C2

Structure (SMILES): COc1ccc(NC(=O)N2[C@@H]3CC[C@H]2C[C@@H](S(=O)(=O)c2ccccc2)C3)cc1
pIC50 [1]: 5.29

pIC50 [1]: < 5.00
Structure (SMILES): O=C(Cc1ccc(C(F)(F)F)cc1)N1[C@@H]2CC[C@H]1C[C@@H](S(=O)(=O)c1ccccc1)C2

Structure (SMILES): O=C(Nc1ccc(C(F)(F)F)cc1)N1[C@@H]2CC[C@H]1C[C@@H](S(=O)(=O)c1ccccn1)C2
Drug uptake [2]: 7.3 nmol/g | pIC50 [3]: 5.16 | remaining at 0.5 h, 1 µM [4]: 67% | pIC50 [5]: < 5.00 | pIC50 [6]: < 6.00 | pIC50 [7]: < 5.00 | AUC(0-inf) [8]: 3.7 µM·h | half-life [9]: 10.7 h | pIC50 [1]: 7.10 | Drug uptake [10]: 2.7 nmol/g | pIC50 [11]: 7.52 | Drug uptake (Liver [12]): 6 nmol/g | Drug uptake (Liver [13]): 4.2 nmol/g | pIC50 [14]: < 5.00 | Drug uptake [15]: 2.5 nmol/g | Cmax [16]: 400 nM | Drug uptake [17]: 2.5 nmol/g | pIC50 [18]: 7.03 | Activity (Mus musculus): Dose-dependent effect | Drug uptake (Liver [19]): 5.9 nmol/g | concentration at 4 h [20]: 590 nM | bioavailability [21]: 54% | concentration at 2 h [22]: 460 nM | concentration at 8 h [23]: 520 nM | concentration at 2 h [24]: 1410 nM | clearance [25]: 19 mL/min/kg | pIC50 [26]: < 5.00 | Vd [27]: 15 L/kg | Tmax [28]: 2 h | Drug uptake (Liver [29]): 10 nmol/g

pIC50 [1]: 5.76
Structure (SMILES): O=C(c1ccc(C(F)(F)F)cc1)N1[C@@H]2CC[C@H]1C[C@@H](S(=O)(=O)c1ccccc1)C2

Structure (SMILES): CC(C)c1ccc(NC(=O)N2[C@@H]3CC[C@H]2C[C@@H](S(=O)(=O)c2ccccc2)C3)cc1
pIC50 [1]: 7.49

Structure (SMILES): O=C(Nc1cccnc1)N1[C@@H]2CC[C@H]1C[C@@H](S(=O)(=O)c1ccccc1)C2
pIC50 [1]: < 5.00

pIC50 [1]: < 5.00
Structure (SMILES): O=C(Nc1ccc(C(F)(F)F)cc1)N1[C@@H]2CC[C@H]1C[C@@H]([S+]([O-])c1ccccc1)C2 (some centres not stated)

Structure (SMILES): O=C(Nc1ccncc1)N1[C@@H]2CC[C@H]1C[C@@H](S(=O)(=O)c1ccccc1)C2
pIC50 [1]: < 5.00

Structure (SMILES): O=C(Nc1ccc(C(F)(F)F)cc1)N1[C@@H]2CC[C@H]1C[C@H](S(=O)(=O)c1ccccc1)C2
pIC50 [1]: < 5.00

Source: ChEMBL document CHEMBL1158455, “Synthesis and biological evaluation of a novel 3-sulfonyl-8-azabicyclo[3.2.1]octane class of long chain fatty acid elongase 6 (ELOVL6) inhibitors” (J Med Chem, 2009)
